The test system of data set [1] is Staphylococcus aureus. In words: Antibiofilm activity against Staphylococcus aureus ATCC 29213 assessed as inhibition of biofilm formation incubated for 24 hrs by crystal violet staining assay. It counts as functional. In short, it runs like this: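 Twofold serial dilutions in MHB received 1:1000-diluted exponential-phase bacteria and were incubated 24 h at 37 °C. Wells were rinsed, stained with 0.1% crystal violet for 10 min and dissolved in ethanol, and OD540 was read. MBIC80 was the concentration inhibiting 80% of biofilm formation versus untreated wells, taken from dose-response curves.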

The test system of data set [2] is Staphylococcus aureus. The experiment in a line: Antibacterial activity against Staphylococcus aureus ATCC 29213 assessed as reduction in bacterial growth compound preincubated with 50% sheep plasma for 3 hrs followed by incubation for 20 to 24 hrs by agar plate method. Type of data set: functional. The conditions noted are these: time 20-24 hrs. In short, it runs like this: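 Sheep plasma came from centrifuged defibrinated blood. Compound at 512 µg/mL in 50% water/50% plasma was preincubated at 37 °C for 0, 3 or 6 h, then serially diluted (256 to 4 µg/mL). Dilutions were mixed 1:3 with S. aureus suspension (10^5 CFU/mL) and incubated 20-24 h at 37 °C. MBC was taken as no colonies after 20 µL was plated on agar.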

The test system of data set [3] is Staphylococcus aureus. The experiment in a line: Bactericidal activity against early exponential phase of Staphylococcus aureus ATCC 29213 at 6X MIC measured after 6 hrs by time-kill kinetic assay. It counts as functional, organism-based. In short, it runs like this:
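An overnight culture was diluted 1:10,000 in MHB and shaken at 225 rpm and 37 °C for 2 h (early exponential phase), then exposed to compound. Samples taken at intervals were centrifuged, resuspended in PBS, plated as tenfold dilutions on MHA and incubated overnight at 37 °C. CFU/mL were counted. Biological replicates were run.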

Data set [4] can be described thus: Hemolytic activity in sheep RBC incubated for 1 hr. It counts as ADME, cell-based, Ovis aries, Erythrocyte. The note with it: sheep red blood cells (erythrocytes). In a few lines: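 Sheep RBCs were resuspended at 5% in PBS and mixed 3:1 with serial dilutions (2560 to 5 µg/mL, pre-mixing levels), then incubated 1 h at 37 °C. After centrifugation, supernatant A540 was read. Hemolysis % was calculated as (A−A0)/(Atotal−A0)×100, with untreated RBCs as 0% and 0.1% Triton X-100 as total lysis.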

For the next data set, the system named is Escherichia coli. In words: Antibiofilm activity against 24 hrs preformed biofilm of Escherichia coli ATCC 25922 assessed as eradication of preformed biofilm incubated for 24 hrs by crystal violet staining assay. Type of data set: functional.

Activity calls are given as the source filed them. The calls are words filed in the database; no cut-off is given here.

With `CCCCCCCCCCCN(C[C@H]1CN(c2ccc(N3CCOCC3)c(F)c2)C(=O)O1)C(=O)[C@@H](N)CCCCN.Cl.Cl`, in the data set on Staphylococcus aureus [1], the MBIC80 turned out to be 25.9 µg/mL and the MBIC90 worked out at 34.1 µg/mL. The MBC in the data set with Staphylococcus aureus [2] was 64 µg/mL. Further, the outcome in the data set with Staphylococcus aureus [3] was Active. In addition, the HC50 at 1 h in data set [4] amounted to 100 µg/mL. Besides, in the data set on Escherichia coli, the MBEC was 128 µg/mL, the MBEC80 is 112.8 µg/mL and the MBEC90 was found to be 120.3 µg/mL.

The values are drawn from ChEMBL document CHEMBL4673214, “Synthesis and antibacterial bioactivities of cationic deacetyl linezolid amphiphiles” (Eur J Med Chem, 2018).
